ChEMBL document CHEMBL1138298, “Synthesis and evaluation of 7H-8,9-dihydropyrano[2,3-c]imidazo[1,2-a]pyridines as potassium-competitive acid blockers” (J Med Chem, 2007)
Calls of active or inactive are those of the source. No cut-off for these calls is given here.

Columns and labels:
[1] = Distribution coefficient, log D of the compound; assay type: physicochemical; details: octanol/water
In short: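 Distribution between 1-octanol and aqueous KCl measured by potentiometric titration over pH 2.0-11.0 at 25 °C.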

Rattus norvegicus [2] = experiment: Inhibition of pentagastrin-stimulated acid secretion in perfused Ghosh Schild rat stomach at 1 umol/kg, intraduodenal; assay type: functional; parameters: scale not given: the % may be the effect or the level left
In short: (§1)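 Anaesthetised rat with perfused stomach: 37 °C saline at 0.5 mL/min. Effluent titrated to pH 7 with 0.01 N NaOH in 15-min fractions. Secretion driven by continuous iv pentagastrin, 1 µg/kg (1.65 mL/h). Compound given intraduodenally in 2.5 mL/kg volume 60 min after infusion start. Body temperature held at 37.8-38 °C.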

Sus scrofa = species: Sus scrofa; experiment: (§2) Inhibition of H+/K+ ATPase in hog gastric mucosa; assay type: tissue-based
In short: (§3)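 Hog gastric mucosa H+/K+-ATPase (0.5-1 µg/100 µL, with nigericin 1:1) in 4 mM Pipes/8 mM Tris pH 7.4, 0.25 M sucrose, 1 mM MgCl2, stimulated by 1 mM KCl. Compound 1e-4 to 1e-9 M final from DMSO stocks. Started with 1 mM Na-ATP, 30 min room temperature. Phosphate read by malachite green at 680 nm after 15 min.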

[3] = Dissociation constant, pKa of the compound; assay type: physicochemical
In short: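 Potentiometric cosolvent titration in 0.15 mol/L KCl, pH 2.0-11.0, 25 °C, methanol as cosolvent in varying portions; titrants 0.5 mol/L KOH and HCl.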

Rattus norvegicus [4] = experiment: Inhibition of pentagastrin-stimulated acid secretion in perfused Ghosh Schild rat stomach at 3 umol/kg, intraduodenal; assay type: functional; parameters: scale not given: the % may be the effect or the level left; in short: as §1
Gastric gland = experiment: Inhibition of acid secretion in rabbit intact gastric glands assessed as […] accumulation; assay type: functional, tissue-based; details: Oryctolagus cuniculus
In short: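 Isolated gastric glands in Krebs-Henseleit with 2 mg/mL rabbit serum albumin and 2 mg/mL glucose. Incubated 30 min at 37 °C, shaking, with 0.125 µM 14C-aminopyrine at pH 7.4, stimulated by 1 mM dibutyryl cAMP, inhibitor 3 nM-100 µM. Stopped by centrifugation. Accumulation taken from pellet/supernatant radioactivity ratio. IC50 from fitted inhibition equation.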

[5] = as §2; assay type: tissue-based, Sus scrofa; in short: as §3
Rattus norvegicus [6] = experiment: Inhibition of pentagastrin-stimulated acid secretion in perfused Ghosh Schild rat stomach at 0.3 umol/kg, intraduodenal; assay type: functional; parameters: scale not given: the % may be the effect or the level left; in short: as §1

Compound	logD [1]	Activity (Rattus norvegicus [2])	Activity (Sus scrofa)	pKa [3]	Activity (Rattus norvegicus [4])	IC50 (Gastric gland)	pIC50 [5]	Activity (Gastric gland)	Activity (Rattus norvegicus [6])
COCCNC(=O)c1c(C)nc2c3c(c(C(=O)N(C)C)cn12)CCC(c1ccccc1)O3 (racemic)	1.95	54%	inactive	4.38					
Cc1nc2c3c(c(C(=O)O)cn2c1C)CCC(c1ccccc1)O3 (racemic)	0.7			2.65	15%	25.1 µM	5.2		
Cc1nc2c3c(c(C(=O)N4CC(O)C4)cn2c1C)CCC(c1ccccc1)O3 (racemic)	2.19			6.63	54%	63.1 µM	5.9		
Cc1nc2c3c(c(C(=O)N(C)C)cn2c1C)CC[C@H](c1ccccc1F)O3					42%	0.398 µM	5.3		
Cc1nc2c3c(c(C(=O)N4CCC4)cn2c1C)CC[C@H](c1ccccc1)O3					37%	1.58 µM	5.1		
Cc1nc2c3c(c(C(=O)NS(C)(=O)=O)cn2c1C)CCC(c1ccccc1)O3 (racemic)	1.9			2.5	38%		4.2	inactive	
CNC(=O)c1cn2c(C)c(C)nc2c2c1CC[C@@H](c1ccccc1)O2						2 µM	6.3		62%
Cc1nc2c3c(c(C(=O)N4CCCC4)cn2c1C)CC[C@H](c1ccccc1)O3					27%	2.51 µM	4.5		
Cc1nc2c3c(c(C(=O)N(C)C)cn2c1C(=O)N(C)C)CCC(c1ccccc1)O3 (racemic)	1.69	26%	inactive	4.51					
Cc1nc2c3c(c(C(=O)N(C)C)cn2c1Br)CC[C@H](c1ccccc1)O3					38%	31.6 µM	< 4		
CNC(=O)c1cn2c(C)c(C)nc2c2c1CC[C@H](c1ccccc1)O2					38%	5.01 µM	4.4		
CCc1c(C)nc2c3c(c(C(=O)N(C)C)cn12)CC[C@H](c1ccccc1)O3					20%	10 µM	4.4		
